We go through 14 compounds from ChEMBL document CHEMBL4219218, “P3-P4 ureas and reverse carbamates as potent HCV NS3 protease inhibitors: Effective transposition of the P4 hydrogen bond donor” (Bioorg Med Chem Lett, 2018).

As usually defined, the AUC is concentration integrated over time.

The nature of data set [1]: Drug level in Sprague-Dawley rat liver at 15 mg/kg administered intraduodenally as single dose measured at 4 hrs by LC/MS/MS method. The following applies: read-out: Drug uptake. Format: ADME, organism-based. The gist of the method: (§1)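 Single intraduodenal dose of 15 mg/kg to rats, n = 2. Plasma and liver exposure measured over a 4 h period, with a 4 h endpoint.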
A short description of data set [2]: AUC in Sprague-Dawley rat plasma at 15 mg/kg administered intraduodenally as single dose measured at 4 hrs by LC/MS/MS method. It is filed as ADME, organism-based. More on the design: dose 15 mg/kg, time < 4 hr, route intraduodenal. The gist of the method: as §1

Consider `C=C[C@@H]1C[C@]1(NC(=O)[C@@H]1C[C@@H](Oc2nccc3cc(OC)ccc23)CN1C(=O)[C@@H](NC(=O)OC(C)(C)C)C(C)(C)C)C(=O)NS(=O)(=O)C1CC1`, for which the concentration at 4 h in data set [1] is 64700 ng/g. The compound further returned an AUC at 4 h in data set [2] of 7420 ng·h/mL. As to `C=C[C@@H]1C[C@]1(NC(=O)[C@@H]1C[C@@H](Oc2cc(-c3ccccc3)nc3cc(OC)ccc23)CN1C(=O)[C@@H](NC(=O)OC(C)(C)C)C(C)(C)C)C(=O)NS(=O)(=O)C1CC1`, the concentration at 4 h in data set [1] is 7850 ng/g. In data set [2], the AUC at 4 h came out at 61 ng·h/mL. Regarding `C=C[C@@H]1C[C@]1(NC(=O)[C@@H]1C[C@@H](Oc2nccc3cc(OC)ccc23)CN1C(=O)[C@@H](NC(=O)NC(C)(C)C)C(C)(C)C)C(=O)NS(=O)(=O)C1CC1`, the concentration at 4 h in data set [1] was 1110 ng/g. This compound also came in with an AUC at 4 h in data set [2] of 497 ng·h/mL.

On to `C=C[C@@H]1C[C@]1(NC(=O)[C@@H]1C[C@@H](Oc2cc(-c3ccccc3)nc3cc(OC)ccc23)CN1C(=O)[C@H]([C@@H](C)CC)N(C)C(=O)NC1CCCC1)C(=O)NS(=O)(=O)C1CC1`, for which the concentration at 4 h in data set [1] came to 1240 ng/g. Turning to `C=C[C@@H]1C[C@]1(NC(=O)[C@@H]1C[C@@H](Oc2cc(-c3ccccc3)nc3cc(OC)ccc23)CN1C(=O)[C@@H](NC(=O)NC(C)(C)C)C(C)(C)C)C(=O)NS(=O)(=O)C1CC1`, the concentration at 4 h in data set [1] was 72 ng/g. In data set [2], this compound came in with an AUC at 4 h of 17 ng·h/mL. Regarding `C=C[C@@H]1C[C@]1(NC(=O)[C@@H]1C[C@@H](Oc2nccc3cc(OC)ccc23)CN1C(=O)[C@@H](NC(=O)N[C@H](COC)C(C)(C)C)C(C)(C)C)C(=O)NS(=O)(=O)C1CC1`, the concentration at 4 h in data set [1] was found to be 838 ng/g. The compound further had an AUC at 4 h in data set [2] of 3280 ng·h/mL. In the case of `C=C[C@@H]1C[C@]1(NC(=O)[C@@H]1C[C@@H](Oc2nccc3cc(OC)ccc23)CN1C(=O)[C@@H](NC(=O)N[C@H](C(=O)N1CCN(c2ncccn2)CC1)C(C)(C)C)C(C)(C)C)C(=O)NS(=O)(=O)C1CC1`, in data set [1], the concentration at 4 h came to 87 ng/g. Further, the AUC at 4 h in data set [2] was determined as 1630 ng·h/mL. With `C=C[C@@H]1C[C@]1(NC(=O)[C@@H]1C[C@@H](Oc2cc(-c3ccccc3)nc3cc(OC)ccc23)CN1C(=O)[C@@H](OC(=O)NC1CCCC1)C(C)(C)C)C(=O)NS(=O)(=O)C1CC1`, the concentration at 4 h in data set [1] stood at 3430 ng/g. This compound came in with an exposure (AUC) at 4 h in data set [2] of 95 ng·h/mL.

Take `C=C[C@@H]1C[C@]1(NC(=O)[C@@H]1C[C@@H](Oc2cc(-c3ccccc3)nc3cc(OC)ccc23)CN1C(=O)[C@H]([C@@H](C)CC)N(C)C(=O)NC(C)(C)C)C(=O)NS(=O)(=O)C1CC1`: in data set [1], the concentration at 4 h turned out to be 1780 ng/g. Moreover, the AUC at 4 h in data set [2] worked out at 16 ng·h/mL.

Compound `C=C[C@@H]1C[C@]1(NC(=O)[C@@H]1C[C@@H](Oc2nccc3cc(OC)ccc23)CN1C(=O)[C@@H](NC(=O)N[C@H](C(=O)O)C(C)(C)C)C(C)(C)C)C(=O)NS(=O)(=O)C1CC1` registered an AUC at 4 h in data set [2] of 91 ng·h/mL.

In the case of `C=C[C@@H]1C[C@]1(NC(=O)[C@@H]1C[C@@H](Oc2nccc3cc(OC)ccc23)CN1C(=O)[C@@H](NC(=O)N[C@H](C(=O)OC(C)(C)C)C(C)(C)C)C(C)(C)C)C(=O)NS(=O)(=O)C1CC1`, the concentration at 4 h in data set [1] was found to be 4850 ng/g. Moreover, the AUC at 4 h in data set [2] stood at 632 ng·h/mL. Take `C=C[C@@H]1C[C@]1(NC(=O)[C@@H]1C[C@@H](Oc2cc(-c3ccccc3)nc3cc(OC)ccc23)CN1C(=O)[C@@H](OC(=O)NC(C)C)C(C)(C)C)C(=O)NS(=O)(=O)C1CC1`: in data set [1], the concentration at 4 h came to 430 ng/g. In the case of `C=C[C@@H]1C[C@]1(NC(=O)[C@@H]1C[C@@H](Oc2cc(-c3ccccc3)nc3cc(OC)ccc23)CN1C(=O)[C@@H](OC(=O)NC(C)(C)C)C(C)(C)C)C(=O)NS(=O)(=O)C1CC1`, the concentration at 4 h in data set [1] turned out to be 3770 ng/g. Moreover, in data set [2], the AUC at 4 h was 82 ng·h/mL. `C=C[C@@H]1C[C@]1(NC(=O)[C@@H]1C[C@@H](Oc2cc(-c3ccccc3)nc3cc(OC)ccc23)CN1C(=O)[C@@H](NC(=O)N(C)C(C)(C)C)C(C)(C)C)C(=O)NS(=O)(=O)C1CC1`: the concentration at 4 h in data set [1] is 2600 ng/g. Besides, in data set [2], the AUC at 4 h was 32 ng·h/mL.
